Measurements as given in ChEMBL document CHEMBL1146016, “Synthesis and structure-activity relationships of 3,4-diaminocyclobut-3-ene-1,2-dione CXCR2 antagonists” (Bioorg Med Chem Lett, 2006).

What was measured:
[1] = molecular target: T1, C-X-C chemokine receptor type 2 (Homo sapiens, UniProt P25025); experiment: Displacement of [125I]IL8 from human CXCR2 expressed in CHO cells; format: cell-based
T1 sequence (P25025 whole entry): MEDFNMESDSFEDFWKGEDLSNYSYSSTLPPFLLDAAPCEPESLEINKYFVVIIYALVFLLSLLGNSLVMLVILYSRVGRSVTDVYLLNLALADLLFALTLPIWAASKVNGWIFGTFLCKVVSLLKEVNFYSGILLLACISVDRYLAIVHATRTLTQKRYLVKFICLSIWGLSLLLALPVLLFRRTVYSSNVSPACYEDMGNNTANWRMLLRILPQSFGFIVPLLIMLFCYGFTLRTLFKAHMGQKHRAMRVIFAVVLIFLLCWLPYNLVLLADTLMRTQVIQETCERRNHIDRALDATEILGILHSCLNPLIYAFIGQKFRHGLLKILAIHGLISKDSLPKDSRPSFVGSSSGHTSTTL

[2] = Metabolic stability in human liver microsome after 30 min at 37 degreeC; format: ADME; conditions: liver microsomes, read-out: Stability
Outline: (§1)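 Liver microsomes (human or rat) incubated with compound at 1 µM final for 30 min at 37 °C in 100 mM potassium phosphate pH 7.4 with 1 mM β-NADPH; reported as percent parent remaining; means ± SD of two or more measurements.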

[3] = Permeability across Caco-2 cell membrane; format: ADME, cell-based; conditions: human
Outline: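 Caco-2 monolayers in a commercial HTS Caco-2 system run per kit instructions; apicalto-basolateral apparent permeability (nm/s), binned as low or high predicted absorption; means ± SD of two or more measurements.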

[4] = Metabolic stability in rat liver microsome after 30 min at 37 degreeC; format: ADME; conditions: liver microsomes, read-out: Stability; outline: as §1

| Compound | IC50 [1] [µM] | further results |
| --- | --- | --- |
| CN(c1ccccc1O)c1c(Nc2ccccc2)c(=O)c1=O | 28.6 |  |
| O=c1c(O)c(Nc2ccc([N+](=O)[O-])cc2)/c1=N/c1ccccc1 | 8.6 |  |
| O=c1c(O)c(Nc2cc([N+](=O)[O-])ccc2O)/c1=N/c1ccccc1 | 0.056 |  |
| N#Cc1ccc(Nc2c(O)c(=O)/c2=N\c2ccccc2)c(O)c1 | 0.003 |  |
| O=C(O)c1cccc(/N=c2\c(O)c(O)\c2=N/c2ccccc2)c1O | 1 |  |
| CN(C)C(=O)c1cccc(/N=c2\c(O)c(O)\c2=N/CCc2ccccc2)c1O | 0.926 |  |
| CN(C)C(=O)c1cccc(/N=c2\c(O)c(O)\c2=N/c2ccccc2)c1O | 0.002 | remaining at 0.5 h [2]: 64%; Papp [3]: 2.4 ×10⁻⁶ cm/s; remaining at 0.5 h [4]: 67% |
| CCNC(=O)c1cccc(/N=c2\c(O)c(O)\c2=N/c2ccccc2)c1O | 0.065 |  |
| CCC(CC)/N=c1\c(O)c(O)\c1=N/c1cccc(C(=O)N(C)C)c1O |  | remaining at 0.5 h [2]: 82%; Papp [3]: 12 ×10⁻⁶ cm/s; remaining at 0.5 h [4]: 75% |
| NC(=O)c1cccc(/N=c2\c(O)c(O)\c2=N/c2ccccc2)c1O | 0.034 |  |
| CN(C)C(=O)c1cccc(/N=c2/c(N(C)c3ccccc3)c(O)c2=O)c1O | 7.2 |  |
| CNC(=O)c1cccc(/N=c2\c(O)c(O)\c2=N/c2ccccc2)c1O | 0.022 |  |
| N#Cc1ccc(O)c(Nc2c(O)c(=O)/c2=N\c2ccccc2)c1 | 0.074 |  |
| O=C(O)c1ccc(/N=c2\c(O)c(O)\c2=N/c2ccccc2)c(O)c1 | 3.1 |  |
| O=c1c(O)c(Nc2ccc([N+](=O)[O-])cc2O)/c1=N/c1ccccc1 | 0.036 |  |
| COC(=O)c1cccc(/N=c2\c(O)c(O)\c2=N/c2ccccc2)c1O | 0.053 |  |
| CN(C)C(=O)c1cc(Cl)cc(/N=c2\c(O)c(O)\c2=N/c2ccccc2)c1O | 0.002 |  |
| O=c1c(O)c(Nc2ccccc2)/c1=N/c1ccccc1O | 0.476 |  |
| O=C(NCc1ccccc1)c1cccc(Nc2c(O)c(=O)/c2=N\c2ccccc2)c1O | 0.139 |  |

Now from value to compound, other results behind:

| IC50 [1] [µM] | Compound | further results |
| --- | --- | --- |
| 0.014 | CN(C)C(=O)c1cccc(/N=c2\c(O)c(O)\c2=N/C(C)(C)C)c1O |  |
| 0.041 | CN(C)C(=O)c1cccc(/N=c2\c(O)c(O)\c2=N/Cc2ccco2)c1O |  |
| 0.01 | CN(C)C(=O)c1cccc(/N=c2\c(O)c(O)\c2=N/C2CCCCC2)c1O |  |
| 0.548 | CN(C)C(=O)c1cccc(/N=c2\c(O)c(O)\c2=N/[C@@H]2CCc3ccccc32)c1O |  |
| 0.008 | CN(C)C(=O)c1cccc(/N=c2\c(O)c(O)\c2=N/C2CCCC2)c1O | remaining at 0.5 h [2]: 72%; Papp [3]: 10.1 ×10⁻⁶ cm/s; remaining at 0.5 h [4]: 56% |
| 0.01 | CC(C)/N=c1\c(O)c(O)\c1=N/c1cccc(C(=O)N(C)C)c1O |  |
| 0.171 | CN(C)C(=O)c1cccc(/N=c2\c(O)c(O)\c2=N/C2CCOCC2)c1O |  |
